Measurements taken from ChEMBL document CHEMBL1932983, “Towards a stable noeuromycin analog with a D-manno configuration: synthesis and glycosidase inhibition of D-manno-like tri- and tetrahydroxylated azepanes” (Bioorg Med Chem, 2012).
Calls of active or inactive are those of the source. The rule behind the calls is not given here.

Experiments:
[1] = molecular target: T1, Tissue alpha-L-fucosidase (Bos taurus) (UniProt Q2KIM0); assay: Inhibition of bovine kidney alpha-L-fucosidase at 1000 uM
T1 sequence (whole entry): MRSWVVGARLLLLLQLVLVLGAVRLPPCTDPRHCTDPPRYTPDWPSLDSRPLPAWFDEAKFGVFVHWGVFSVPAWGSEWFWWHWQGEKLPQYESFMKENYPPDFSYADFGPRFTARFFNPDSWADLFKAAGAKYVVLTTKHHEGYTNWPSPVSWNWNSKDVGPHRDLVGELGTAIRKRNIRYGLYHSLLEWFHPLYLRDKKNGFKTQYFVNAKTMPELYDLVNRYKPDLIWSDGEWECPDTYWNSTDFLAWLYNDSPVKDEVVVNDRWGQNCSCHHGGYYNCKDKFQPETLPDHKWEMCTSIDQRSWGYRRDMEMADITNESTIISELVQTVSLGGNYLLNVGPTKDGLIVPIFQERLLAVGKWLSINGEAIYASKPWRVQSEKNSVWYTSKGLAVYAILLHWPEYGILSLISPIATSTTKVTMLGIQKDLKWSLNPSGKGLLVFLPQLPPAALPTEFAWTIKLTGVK
Method in brief: (§1)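 Commercial glycosidases were tested with a single inhibitor level of 1000 μM, and percent inhibition was recorded. "NI" means less than 50% inhibition at that concentration.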

[2] = molecular target: T2, Beta-galactosidase (Bos taurus, UniProt Q58D55); assay: Inhibition of bovine liver beta-galactosidase
T2 sequence (Q58D55 whole entry): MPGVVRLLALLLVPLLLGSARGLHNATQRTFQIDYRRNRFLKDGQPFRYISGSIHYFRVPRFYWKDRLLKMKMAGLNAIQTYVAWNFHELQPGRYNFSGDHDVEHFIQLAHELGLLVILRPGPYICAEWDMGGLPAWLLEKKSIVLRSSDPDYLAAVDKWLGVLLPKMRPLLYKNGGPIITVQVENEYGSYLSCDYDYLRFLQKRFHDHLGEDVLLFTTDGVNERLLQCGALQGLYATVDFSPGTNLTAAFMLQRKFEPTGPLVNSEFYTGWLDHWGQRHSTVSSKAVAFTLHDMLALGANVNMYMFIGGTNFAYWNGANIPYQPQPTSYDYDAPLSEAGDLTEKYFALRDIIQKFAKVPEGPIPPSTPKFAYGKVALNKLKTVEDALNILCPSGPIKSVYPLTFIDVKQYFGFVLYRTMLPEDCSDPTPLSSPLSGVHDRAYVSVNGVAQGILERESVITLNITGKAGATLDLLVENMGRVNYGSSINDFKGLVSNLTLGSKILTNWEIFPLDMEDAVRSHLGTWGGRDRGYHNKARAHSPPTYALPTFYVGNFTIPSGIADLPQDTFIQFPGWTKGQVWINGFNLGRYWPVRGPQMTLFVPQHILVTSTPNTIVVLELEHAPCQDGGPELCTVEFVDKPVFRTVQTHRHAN

[3] = tested on: Prunus dulcis; assay: Inhibition of almond beta-glucosidase at 1000 uM; method in brief: as §1
[4] = tested on: Helix pomatia; assay: Inhibition of snail beta-mannosidase at 1000 uM; method in brief: as §1
[5] = tested on: Coffea; assay: Inhibition of coffee beans alpha-galactosidase at 1000 uM; method in brief: as §1
[6] = tested on: Canavalia ensiformis; assay: Inhibition of jack beans alpha-mannosidase at 1000 uM; method in brief: as §1
[7] = molecular target: T3, Uncharacterized protein (Sus scrofa) (UniProt I3LIR5); assay: Inhibition of pig kidney trehalase at 1000 uM; method in brief: as §1
T3 sequence (whole entry): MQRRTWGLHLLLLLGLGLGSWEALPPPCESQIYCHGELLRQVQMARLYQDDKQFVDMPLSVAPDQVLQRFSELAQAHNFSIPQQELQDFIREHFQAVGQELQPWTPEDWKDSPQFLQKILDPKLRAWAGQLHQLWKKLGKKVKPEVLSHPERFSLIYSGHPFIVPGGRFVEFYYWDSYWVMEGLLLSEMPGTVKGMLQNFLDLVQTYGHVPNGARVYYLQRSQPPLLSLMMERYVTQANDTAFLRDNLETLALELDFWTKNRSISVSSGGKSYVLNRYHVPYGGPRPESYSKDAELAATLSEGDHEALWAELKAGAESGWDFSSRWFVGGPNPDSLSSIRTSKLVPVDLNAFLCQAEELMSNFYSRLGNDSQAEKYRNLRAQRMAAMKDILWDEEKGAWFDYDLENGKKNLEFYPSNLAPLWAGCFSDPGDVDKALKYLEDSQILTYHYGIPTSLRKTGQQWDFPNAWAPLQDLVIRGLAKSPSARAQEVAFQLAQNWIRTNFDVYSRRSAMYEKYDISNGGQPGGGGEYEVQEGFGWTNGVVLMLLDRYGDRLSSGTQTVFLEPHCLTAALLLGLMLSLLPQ

[8] = molecular target: T4, Lysosomal alpha-mannosidase (Bos taurus) (UniProt Q29451); assay: Inhibition of lysosomal alpha-mannosidase in MDBK cells assessed as Man5-8GlcNAc2FOS formation at 1 mM after 24 hrs by HPLC analysis; assay type: cell-based
T4 sequence (whole entry): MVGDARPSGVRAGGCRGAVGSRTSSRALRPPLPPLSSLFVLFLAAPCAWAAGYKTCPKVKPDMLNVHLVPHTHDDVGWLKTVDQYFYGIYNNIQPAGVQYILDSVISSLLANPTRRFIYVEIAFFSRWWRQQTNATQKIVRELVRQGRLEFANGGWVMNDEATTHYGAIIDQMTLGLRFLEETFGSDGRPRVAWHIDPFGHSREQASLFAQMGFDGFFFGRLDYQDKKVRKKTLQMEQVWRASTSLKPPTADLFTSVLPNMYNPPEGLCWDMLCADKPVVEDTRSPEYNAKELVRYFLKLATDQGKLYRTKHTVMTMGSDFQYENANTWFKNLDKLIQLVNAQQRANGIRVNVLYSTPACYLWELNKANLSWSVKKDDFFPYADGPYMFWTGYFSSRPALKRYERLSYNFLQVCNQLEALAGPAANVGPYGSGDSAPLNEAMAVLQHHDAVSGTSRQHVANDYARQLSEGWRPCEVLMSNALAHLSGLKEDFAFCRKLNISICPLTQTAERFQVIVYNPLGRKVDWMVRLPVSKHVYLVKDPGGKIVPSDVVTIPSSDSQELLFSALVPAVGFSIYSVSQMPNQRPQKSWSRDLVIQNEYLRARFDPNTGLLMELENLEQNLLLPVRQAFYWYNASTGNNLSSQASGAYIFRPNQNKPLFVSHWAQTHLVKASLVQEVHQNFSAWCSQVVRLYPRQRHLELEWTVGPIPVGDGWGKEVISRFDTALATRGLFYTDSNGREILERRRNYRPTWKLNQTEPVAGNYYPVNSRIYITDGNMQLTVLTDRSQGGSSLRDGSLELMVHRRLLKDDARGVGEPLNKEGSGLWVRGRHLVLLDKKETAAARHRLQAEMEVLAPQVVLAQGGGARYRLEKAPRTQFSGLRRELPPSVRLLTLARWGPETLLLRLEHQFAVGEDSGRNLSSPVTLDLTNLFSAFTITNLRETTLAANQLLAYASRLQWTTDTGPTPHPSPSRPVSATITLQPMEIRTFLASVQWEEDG
Method in brief: (§2)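 MDBK cells were treated with azepanes alongside untreated cells and a swainsonine control (1 mM, 24 h). Free oligosaccharides (FOS) were labelled with 2-AA and profiled by fluorescence HPLC. Mannosylated species were compared: Man3GlcNAc2 and Man5-8GlcNAc2 indicate lysosomal activity, and Man5GlcNAc1 indicates cytosolic mannosidase activity.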

[9] = tested on: Penicillium decumbens; assay: Inhibition of Penicillium decumbens alpha-L-rhamnosidase at 1000 uM; method in brief: as §1
[10] = molecular target: Probable alpha-glucosidase Os06g0675700 (Oryza sativa Japonica Group) (UniProt Q653V7); assay: Inhibition of rice alpha-glucosidase at 1000 uM; method in brief: as §1
Probable alpha-glucosidase Os06g0675700 (Oryza sativa Japonica Group), sequence (Q653V7 whole entry): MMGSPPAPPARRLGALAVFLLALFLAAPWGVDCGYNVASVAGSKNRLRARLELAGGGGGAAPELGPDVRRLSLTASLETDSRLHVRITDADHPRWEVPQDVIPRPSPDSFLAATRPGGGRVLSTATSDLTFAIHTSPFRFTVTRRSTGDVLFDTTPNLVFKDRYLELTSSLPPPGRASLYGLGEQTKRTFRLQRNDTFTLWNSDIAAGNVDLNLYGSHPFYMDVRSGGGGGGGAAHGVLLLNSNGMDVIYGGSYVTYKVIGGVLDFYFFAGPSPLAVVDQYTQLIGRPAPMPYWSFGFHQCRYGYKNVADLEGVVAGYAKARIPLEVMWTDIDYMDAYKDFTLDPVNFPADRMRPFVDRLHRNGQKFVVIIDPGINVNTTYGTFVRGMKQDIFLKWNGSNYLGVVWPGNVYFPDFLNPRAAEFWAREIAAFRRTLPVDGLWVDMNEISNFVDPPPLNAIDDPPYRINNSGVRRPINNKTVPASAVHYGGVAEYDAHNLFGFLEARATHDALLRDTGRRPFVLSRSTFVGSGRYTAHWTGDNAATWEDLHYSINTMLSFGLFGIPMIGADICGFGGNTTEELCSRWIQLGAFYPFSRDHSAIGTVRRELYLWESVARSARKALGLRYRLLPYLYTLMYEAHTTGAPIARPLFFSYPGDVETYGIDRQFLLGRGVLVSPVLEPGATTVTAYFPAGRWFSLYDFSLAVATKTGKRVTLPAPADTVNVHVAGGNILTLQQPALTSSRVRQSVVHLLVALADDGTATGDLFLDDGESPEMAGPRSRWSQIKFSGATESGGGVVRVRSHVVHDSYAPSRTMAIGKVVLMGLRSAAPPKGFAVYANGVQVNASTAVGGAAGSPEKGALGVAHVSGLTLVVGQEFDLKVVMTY

[11] = molecular target: T5, Beta-glucuronidase (Bos taurus) (UniProt A3KMY8); assay: Inhibition of bovine liver beta glucuronidase at 1000 uM; method in brief: as §1
T5 sequence (whole entry): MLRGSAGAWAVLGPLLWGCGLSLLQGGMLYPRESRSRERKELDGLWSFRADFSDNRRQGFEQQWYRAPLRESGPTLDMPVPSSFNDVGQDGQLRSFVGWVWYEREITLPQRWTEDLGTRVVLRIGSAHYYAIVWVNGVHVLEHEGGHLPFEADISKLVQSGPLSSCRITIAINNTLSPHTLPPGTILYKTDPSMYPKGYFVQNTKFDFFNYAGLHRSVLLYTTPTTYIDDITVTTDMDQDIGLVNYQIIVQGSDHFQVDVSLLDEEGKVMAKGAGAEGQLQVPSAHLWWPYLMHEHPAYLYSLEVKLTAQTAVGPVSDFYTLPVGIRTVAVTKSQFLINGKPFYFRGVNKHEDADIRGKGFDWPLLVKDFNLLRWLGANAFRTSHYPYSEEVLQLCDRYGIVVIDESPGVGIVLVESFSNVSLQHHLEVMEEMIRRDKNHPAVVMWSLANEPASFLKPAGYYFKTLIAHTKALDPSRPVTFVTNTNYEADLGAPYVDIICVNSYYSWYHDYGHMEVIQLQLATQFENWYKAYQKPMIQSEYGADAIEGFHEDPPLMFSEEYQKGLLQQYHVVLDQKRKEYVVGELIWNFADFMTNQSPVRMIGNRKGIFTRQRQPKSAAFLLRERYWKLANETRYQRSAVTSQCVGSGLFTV

[12] = molecular target: Oligo-1,6-glucosidase IMA1 (Saccharomyces cerevisiae S288c) (UniProt P53051); assay: Inhibition of yeast alpha-glucosidase at 1000 uM; method in brief: as §1
Oligo-1,6-glucosidase IMA1 (Saccharomyces cerevisiae S288c), sequence (P53051 whole entry): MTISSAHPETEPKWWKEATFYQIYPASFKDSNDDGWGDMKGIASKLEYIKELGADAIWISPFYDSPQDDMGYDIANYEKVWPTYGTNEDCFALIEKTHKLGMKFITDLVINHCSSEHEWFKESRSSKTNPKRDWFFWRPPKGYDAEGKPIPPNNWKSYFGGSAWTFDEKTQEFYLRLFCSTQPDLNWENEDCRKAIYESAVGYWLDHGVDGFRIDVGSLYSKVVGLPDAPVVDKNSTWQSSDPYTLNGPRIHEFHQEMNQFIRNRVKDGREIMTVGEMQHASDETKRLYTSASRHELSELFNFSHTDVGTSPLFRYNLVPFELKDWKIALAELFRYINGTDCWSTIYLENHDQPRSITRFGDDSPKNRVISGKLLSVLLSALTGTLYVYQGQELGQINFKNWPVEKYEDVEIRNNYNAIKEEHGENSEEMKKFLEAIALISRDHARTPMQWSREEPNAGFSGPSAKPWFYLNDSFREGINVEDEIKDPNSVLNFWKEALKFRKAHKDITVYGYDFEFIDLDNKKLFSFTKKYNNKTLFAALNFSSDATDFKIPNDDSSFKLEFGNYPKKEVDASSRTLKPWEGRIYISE

[13] = tested on: Aspergillus niger; assay: Inhibition of Aspergillus niger amyloglucosidase at 1000 uM; method in brief: as §1
[14] = tested on: MDBK; assay: Inhibition of cytosolic alpha-mannosidase in MDBK cells assessed as Man5GlcNAc1 formation at 1 mM after 24 hrs by HPLC analysis; assay type: cell-based; details: Bos taurus; method in brief: as §2
[15] = molecular target: Probable alpha-glucosidase Os06g0675700 (Oryza sativa Japonica Group, UniProt Q653V7); assay: Inhibition of rice alpha-glucosidase
Probable alpha-glucosidase Os06g0675700, sequence (Q653V7 whole entry): as the sequence (Q653V7 whole entry) above

[16] = molecular target: T6, Glucosylceramidase (Bos taurus) (UniProt Q2KHZ8); assay: Inhibition of bovine liver beta-glucosidase at 1000 uM; method in brief: as §1
T6 sequence (whole entry): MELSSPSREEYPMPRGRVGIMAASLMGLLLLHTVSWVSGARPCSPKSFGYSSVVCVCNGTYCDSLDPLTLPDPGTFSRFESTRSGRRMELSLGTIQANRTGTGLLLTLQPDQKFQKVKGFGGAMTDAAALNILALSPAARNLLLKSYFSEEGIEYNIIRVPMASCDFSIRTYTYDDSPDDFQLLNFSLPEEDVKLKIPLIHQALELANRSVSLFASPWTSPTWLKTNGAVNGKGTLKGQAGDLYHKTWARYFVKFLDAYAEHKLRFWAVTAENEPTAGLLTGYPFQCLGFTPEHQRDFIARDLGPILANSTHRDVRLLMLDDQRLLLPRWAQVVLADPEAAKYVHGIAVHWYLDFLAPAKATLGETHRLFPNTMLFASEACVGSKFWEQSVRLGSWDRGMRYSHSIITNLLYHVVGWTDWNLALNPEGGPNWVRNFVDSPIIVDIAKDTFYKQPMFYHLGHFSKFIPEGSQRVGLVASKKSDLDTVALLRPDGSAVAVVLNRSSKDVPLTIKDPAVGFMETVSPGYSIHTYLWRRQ

[17] = molecular target: T7, Tissue alpha-L-fucosidase (Bos taurus, UniProt Q2KIM0); assay: Inhibition of bovine kidney alpha-L-fucosidase
T7 sequence (Q2KIM0 whole entry): T1 sequence (whole entry)

[18] = Inhibition of jack beans alpha-mannosidase; set-up: species or system Canavalia ensiformis
[19] = molecular target: T8, Beta-glucuronidase (Bos taurus, UniProt A3KMY8); assay: Inhibition of bovine liver beta glucuronidase
T8 sequence (A3KMY8 whole entry): T5 sequence (whole entry)

[20] = Inhibition of almond beta-glucosidase; set-up: species or system Prunus dulcis
[21] = Inhibition of coffee beans alpha-galactosidase; set-up: species or system Coffea
[22] = molecular target: T4, Lysosomal alpha-mannosidase (Bos taurus); assay: Inhibition of lysosomal alpha-mannosidase in MDBK cells assessed as Man5-8GlcNAc2FOS formation at 0.1 to 1 mM after 24 hrs by HPLC analysis; assay type: cell-based; method in brief: as §2
[23] = molecular target: Oligo-1,6-glucosidase IMA1 (Saccharomyces cerevisiae S288c, UniProt P53051); assay: Inhibition of yeast alpha-glucosidase
Oligo-1,6-glucosidase IMA1, sequence (P53051 whole entry): as the sequence (P53051 whole entry) above

Row | SMILES | inhibition [1] [%] | IC50 [2] [µM] | inhibition [3] [%] | inhibition [4] [%] | inhibition [5] [%] | inhibition [7] [%] | inhibition [8] | inhibition [9] [%] | inhibition [10] [%] | inhibition [11] [%] | inhibition [12] [%] | inhibition [13] [%] | IC50 [15] [µM] | IC50 [17] [µM] | IC50 [18] [µM] | IC50 [19] [µM] | IC50 [20] [µM] | IC50 [21] [µM] | inhibition [22] | further results
1 | OC[C@H]1CNC[C@@H](O)[C@@H](O)[C@@H]1O | 15.8 | 442 | 41.4 | 0 | 16.8 | 16.6 | Active | 0.9 | 0 | 0 | 18.9 | 14.2 |  |  |  |  |  |  |  | inhibition [6]: 23%
2 | C[C@H]1CNC[C@@H](O)[C@@H](O)[C@@H]1O |  | 876 | 29.4 | 4.3 | 37.6 | 22.2 | Active | 6.8 |  | 0 | 0 | 0 | 226 | 181 | 335 |  |  |  |  | inhibition [14]: Active; inhibition [16]: 49.2%
3 | C[C@@H]1CNC[C@@H](O)[C@@H](O)[C@@H]1O |  | 198 |  | 0.4 |  | 39.9 |  | 20.6 |  |  | 37.8 | 6.9 | 12 | 64 | 101 | 139 | 14 | 14 | inactive | 
4 | OC[C@@H]1CNC[C@@H](O)[C@@H](O)[C@@H]1O | 25 | 420 |  | 0 |  | 17.2 |  | 1.5 | 14.7 |  |  | 0.3 |  |  | 812 | 594 | 157 | 65 | inactive | IC50 [23]: 71 µM
